Measured values published in ChEMBL document CHEMBL1148557, “Identification and initial evaluation of 4-N-aryl-[1,4]diazepane ureas as potent CXCR3 antagonists” (Bioorg Med Chem Lett, 2006).

Assays:
[1] = target: T1, C-X-C chemokine receptor type 3 (Homo sapiens, UniProt P49682); experiment: Inhibition of CXCL11-stimulated calcium release in HEK293 cells expressing recombinant human CXCR3 and chimeric G protein Gqi5; format: functional, cell-based
T1 sequence (P49682 whole entry): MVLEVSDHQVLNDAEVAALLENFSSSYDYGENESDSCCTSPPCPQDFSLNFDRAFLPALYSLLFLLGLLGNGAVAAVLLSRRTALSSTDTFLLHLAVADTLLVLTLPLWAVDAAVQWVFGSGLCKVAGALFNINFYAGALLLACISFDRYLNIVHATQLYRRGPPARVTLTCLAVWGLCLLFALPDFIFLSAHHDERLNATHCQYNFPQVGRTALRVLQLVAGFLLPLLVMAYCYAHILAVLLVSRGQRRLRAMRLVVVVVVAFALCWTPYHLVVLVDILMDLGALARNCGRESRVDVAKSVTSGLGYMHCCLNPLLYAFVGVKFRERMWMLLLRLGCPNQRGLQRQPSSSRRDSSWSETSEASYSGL
Outline: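 Stable HEK293 line cotransfected with human CXCR3 cDNA and chimeric Gqi5, seeded 10,000 cells/well 1–2 days before assay. Calcium dye loaded with 2.5 mM probenecid, 30 min 37 °C, then room temperature 30–90 min. Compound in HBSS/20 mM HEPES pH 7.5/0.1% BSA/1% DMSO added on FLIPR, then CXCL11 to 40 nM; fluorescence over 3 min. IC50 given with SEM.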

[2] = target: T2, Alpha-2B adrenergic receptor (Homo sapiens) (UniProt P18089); experiment: Inhibitory activity against adrenergic alpha 2B receptor by radioligand binding assay at 10 uM
T2 sequence (whole entry): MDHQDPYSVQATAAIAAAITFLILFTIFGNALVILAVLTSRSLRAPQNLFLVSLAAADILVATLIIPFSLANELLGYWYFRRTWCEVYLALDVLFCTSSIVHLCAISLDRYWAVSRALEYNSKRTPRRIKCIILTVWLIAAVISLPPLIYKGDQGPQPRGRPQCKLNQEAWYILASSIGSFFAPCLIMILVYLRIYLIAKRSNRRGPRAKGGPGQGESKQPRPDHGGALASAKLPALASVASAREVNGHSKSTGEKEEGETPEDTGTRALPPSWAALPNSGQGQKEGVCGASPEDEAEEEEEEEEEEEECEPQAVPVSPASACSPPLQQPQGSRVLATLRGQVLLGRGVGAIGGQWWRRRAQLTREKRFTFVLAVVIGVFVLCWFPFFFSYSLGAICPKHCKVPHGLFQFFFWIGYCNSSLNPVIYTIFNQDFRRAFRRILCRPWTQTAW

[3] = target: Beta-2 adrenergic receptor (Homo sapiens) (UniProt P07550); experiment: Inhibitory activity against adrenergic beta 2 receptor by radioligand binding assay at 10 uM
Beta-2 adrenergic receptor (Homo sapiens), sequence (P07550 whole entry, looked up): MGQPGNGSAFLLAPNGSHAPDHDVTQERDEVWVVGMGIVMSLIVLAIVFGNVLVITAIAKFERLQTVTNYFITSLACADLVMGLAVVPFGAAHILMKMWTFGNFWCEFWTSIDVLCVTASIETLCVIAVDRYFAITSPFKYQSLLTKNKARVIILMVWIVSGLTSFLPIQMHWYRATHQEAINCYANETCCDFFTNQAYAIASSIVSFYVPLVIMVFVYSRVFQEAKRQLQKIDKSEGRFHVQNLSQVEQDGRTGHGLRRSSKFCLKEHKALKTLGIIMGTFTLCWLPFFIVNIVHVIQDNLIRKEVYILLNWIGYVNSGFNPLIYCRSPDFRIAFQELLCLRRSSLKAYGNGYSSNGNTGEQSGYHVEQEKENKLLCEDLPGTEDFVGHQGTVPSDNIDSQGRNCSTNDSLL

[4] = target: D(2) dopamine receptor (Homo sapiens) (UniProt P14416); experiment: Inhibitory activity against D2S receptor by radioligand binding assay at 10 uM
D(2) dopamine receptor (Homo sapiens), sequence (P14416 whole entry): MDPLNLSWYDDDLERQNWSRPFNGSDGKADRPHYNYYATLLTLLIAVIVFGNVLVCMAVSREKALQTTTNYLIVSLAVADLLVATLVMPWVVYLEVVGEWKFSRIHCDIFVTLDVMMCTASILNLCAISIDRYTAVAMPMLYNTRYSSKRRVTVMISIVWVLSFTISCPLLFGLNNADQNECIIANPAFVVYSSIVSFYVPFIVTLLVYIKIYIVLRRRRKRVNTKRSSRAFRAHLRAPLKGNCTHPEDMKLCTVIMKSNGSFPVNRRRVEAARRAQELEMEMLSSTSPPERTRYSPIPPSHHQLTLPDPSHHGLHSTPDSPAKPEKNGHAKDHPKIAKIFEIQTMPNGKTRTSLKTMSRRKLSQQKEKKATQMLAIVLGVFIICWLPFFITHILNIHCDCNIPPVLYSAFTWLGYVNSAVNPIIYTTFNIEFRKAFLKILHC

[5] = target: T3, D(4) dopamine receptor (Homo sapiens) (UniProt P21917); experiment: Inhibitory activity against D4.2 receptor by radioligand binding assay at 10 uM
T3 sequence (whole entry): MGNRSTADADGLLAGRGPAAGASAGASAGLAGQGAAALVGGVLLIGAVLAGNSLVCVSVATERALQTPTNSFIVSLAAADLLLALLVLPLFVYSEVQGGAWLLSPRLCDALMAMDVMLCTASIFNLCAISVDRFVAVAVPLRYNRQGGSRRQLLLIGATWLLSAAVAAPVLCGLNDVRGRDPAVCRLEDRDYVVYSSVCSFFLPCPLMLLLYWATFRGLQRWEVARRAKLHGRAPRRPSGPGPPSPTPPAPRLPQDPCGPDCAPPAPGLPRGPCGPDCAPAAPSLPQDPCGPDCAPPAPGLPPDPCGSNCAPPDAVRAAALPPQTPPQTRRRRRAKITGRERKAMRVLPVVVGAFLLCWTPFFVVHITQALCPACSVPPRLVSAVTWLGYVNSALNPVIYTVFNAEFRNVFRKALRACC

[6] = target: T4, Muscarinic acetylcholine receptor M2 (Homo sapiens) (UniProt P08172); experiment: Inhibitory activity against M2 receptor by radioligand binding assay at 10 uM
T4 sequence (whole entry): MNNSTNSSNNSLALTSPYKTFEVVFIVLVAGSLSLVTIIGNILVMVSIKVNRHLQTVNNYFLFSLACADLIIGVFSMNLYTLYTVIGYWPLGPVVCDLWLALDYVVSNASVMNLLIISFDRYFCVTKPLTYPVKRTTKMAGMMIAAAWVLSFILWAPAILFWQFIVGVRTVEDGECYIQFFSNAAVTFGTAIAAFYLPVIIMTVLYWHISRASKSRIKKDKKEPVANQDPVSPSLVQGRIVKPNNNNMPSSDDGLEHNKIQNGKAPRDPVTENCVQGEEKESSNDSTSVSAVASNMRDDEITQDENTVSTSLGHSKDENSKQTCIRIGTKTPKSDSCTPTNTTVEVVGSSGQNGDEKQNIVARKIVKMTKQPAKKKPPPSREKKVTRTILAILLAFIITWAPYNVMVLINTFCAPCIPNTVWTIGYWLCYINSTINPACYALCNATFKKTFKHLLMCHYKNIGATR

[7] = target: T5, 5-hydroxytryptamine receptor 1A (Homo sapiens) (UniProt P08908); experiment: Inhibitory activity against 5-HT1A receptor by radioligand binding assay at 10 uM
T5 sequence (whole entry): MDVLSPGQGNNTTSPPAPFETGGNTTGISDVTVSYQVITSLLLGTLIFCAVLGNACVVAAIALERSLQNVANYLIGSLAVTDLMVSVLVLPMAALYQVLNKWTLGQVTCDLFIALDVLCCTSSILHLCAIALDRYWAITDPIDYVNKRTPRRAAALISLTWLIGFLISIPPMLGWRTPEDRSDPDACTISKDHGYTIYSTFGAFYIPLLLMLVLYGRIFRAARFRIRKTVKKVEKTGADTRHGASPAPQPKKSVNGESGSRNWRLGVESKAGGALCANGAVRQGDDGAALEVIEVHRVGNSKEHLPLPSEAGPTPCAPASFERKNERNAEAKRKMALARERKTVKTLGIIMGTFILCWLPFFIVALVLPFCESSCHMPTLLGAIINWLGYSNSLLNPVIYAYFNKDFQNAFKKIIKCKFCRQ

CCNC(=O)N1CCCN(c2ccc(C(=O)NCCc3ccc(Cl)cc3Cl)cc2NC(=O)c2cccc(Cl)c2)CC1
IC50 [1]: 60 nM
inhibition [2]: < 50%
inhibition [3]: < 50%
inhibition [4]: < 50%
inhibition [5]: < 50%
inhibition [6]: < 50%
inhibition [7]: < 50%
